Series [1] deals with Pseudomonas aeruginosa. The series can be described thus: Antimicrobial activity against Pseudomonas aeruginosa by CLSI method. The format is functional.
The nature of series [2]: (§1) Half life in central compartment of patient with gram-negative bacterial infection at […], iv. The format is ADME, organism-based. Also noted: route intravenous. As to conditions: human, in vivo. A digest of the protocol: (§2)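 Critically ill ICU patients (n=18) received CMS 3 MU (240 mg) in 100 ml saline as a 15-min IV infusion every 8 h, reduced to 160 mg q8h if creatinine clearance was <50 ml/min. Venous plasma was taken predose and 15–465 min after the first and fourth infusions, then chilled and stored at −70°C. Colistin was measured by LC-MS/MS, and CMS after acid hydrolysis. Parameters came from NONMEM population modelling.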

Series [3] can be described thus: Volume of distribution of central compartment in patient with gram-negative bacterial infection at […], iv. The series is classed as ADME, organism-based. As to conditions: human, in vivo. Further details: route intravenous. A digest of the protocol:
as §2

Series [4] can be described thus: (§3) Half life in peripheral compartment of patient with gram-negative bacterial infection at […], iv. The format is ADME, organism-based. Also noted: route intravenous. The note with it: human, in vivo. The method, boiled down:
as §2

Series [5] has as its system Homo sapiens. Description: Intercompartmental clearance in patient with gram-negative bacterial infection at […], iv. The series is classed as ADME, organism-based. Further details: route intravenous. The note with it: in vivo. A digest of the protocol:
as §2

For series [6], the system named is Acinetobacter baumannii. The series can be described thus: Antimicrobial activity against Acinetobacter baumannii by EUCAST method. The format is functional.
The nature of series [7]: Drug concentration at steady state in patient with gram-negative bacterial infection at […], iv after 7 hrs. The format is ADME, organism-based. Further details: route intravenous. As to conditions: human, in vivo, read-out: Css. A digest of the protocol: as §2
Series [8] in a line: Clearance in patient with gram-negative bacterial infection at […], iv. The series is classed as ADME, organism-based. The note with it: human, in vivo. Further details: route intravenous. The method, boiled down:
as §2

Series [9] concerns Acinetobacter baumannii. Description: Antimicrobial activity against Acinetobacter baumannii by CLSI method. The series is classed as functional.
Series [10] can be described thus: Cmax in patient with gram-negative bacterial infection at […], iv after 15 mins. The note with it: human, in vivo. Further details: route intravenous. The format is ADME, organism-based. The method, boiled down:
as §2

The subject of series [11] is Pseudomonas aeruginosa. The series can be described thus: Antimicrobial activity against Pseudomonas aeruginosa by EUCAST method. The format is functional.
Series [12] deals with Homo sapiens. Described as §1. Further details: route intravenous. The note with it: in vivo. The format is ADME, organism-based. A digest of the protocol: as §2
In series [13] the test system is Homo sapiens. The description is as §3. The series is classed as ADME, organism-based. Further details: route intravenous. The note with it: in vivo. The method, boiled down:
as §2

Series [14] relates to Homo sapiens. The series can be described thus: Half life in patient with gram-negative bacterial infection at […], iv. Also noted: route intravenous. The series is classed as ADME, organism-based. As to conditions: in vivo. A digest of the protocol:
as §2

Series [15] relates to Homo sapiens. The series can be described thus: Clearance of formed compound in patient with gram-negative bacterial infection at […], iv. The format is ADME, organism-based. Also noted: route intravenous. The note with it: in vivo. The method, boiled down: as §2
The test system of series [16] is Homo sapiens. The series can be described thus: Volume of distribution of formed compound in patient with gram-negative bacterial infection at […], iv. The note with it: in vivo. The format is ADME, organism-based. Further details: route intravenous. The method, boiled down:
as §2

As a reminder, the MIC is the lowest concentration that inhibits growth of the organism. A lower MIC goes with inhibition by little substance. One may read the half-life as how long it takes for the measured level to halve. Low values mean fast loss, high ones slow loss. As usually defined, the Vd is a proportionality between amount in the body and measured concentration, not a real space. As usually defined, the clearance is the rate of elimination divided by the concentration. A lower clearance goes with inefficient removal. Broadly, the Cmax is the maximum level reached in the sampled fluid or tissue. Consider `CCC(C)CCCCC(=O)N[C@@H](CCNCS(=O)(=O)O)C(=O)N[C@H](C(=O)N[C@@H](CCNCS(=O)(=O)O)C(=O)N[C@H]1CCNC(=O)[C@H]([C@@H](C)O)NC(=O)[C@H](CCNCS(=O)(=O)O)NC(=O)[C@H](CCNCS(=O)(=O)O)NC(=O)[C@H](CC(C)C)NC(=O)[C@@H](CC(C)C)NC(=O)[C@H](CCNCS(=O)(=O)O)NC1=O)[C@@H](C)O.CS(=O)(=O)O` (stereo partly specified) [COLISTIN METHYLSULPHATE], for which the MIC against Pseudomonas aeruginosa [1], in the series on Acinetobacter baumannii [6], in the series with Acinetobacter baumannii [9] and in the series on Pseudomonas aeruginosa [11] was not above 2 µg/mL throughout. The half-life in series [2] was 2.76 min; in series [4] it was 138 min. Moreover, the Vd in [3] came to 13.5 L. The compound also came in with a CL in the series with Homo sapiens [5] of 133 L/h. For the same compound, the concentration at 7 h in series [7] came to 2300 ng/mL. Moreover, the clearance in [8] was 228 mL/min. The compound further had a Cmax in series [10] of 2930 ng/mL.

Turning to COLISTIN, the t1/2 in the series with Homo sapiens [12] was 14.4 h; with Homo sapiens [13], 14.4 h; in the series with Homo sapiens [14], 7.1 h. In the series with Homo sapiens [15], this compound showed a CL of 9.09 L/h. The compound also had a Vd with Homo sapiens [16] of 189 L.

For the origin of these results see ChEMBL document CHEMBL1649525, “Population pharmacokinetic analysis of colistin methanesulfonate and colistin after intravenous administration in critically ill patients with infections caused by gram-negative bacteria” (Antimicrob Agents Chemother, 2009).
